Converted amounts (≈) assume the structure as drawn. The source made the active and inactive calls. The calls are words filed in the database; no cut-off is given here.
How the values were obtained:
Assay type in all cases: functional
Staphylococcus aureus [1] = assay: Antibacterial activity against quinolone-resistant Staphylococcus aureus CCARM 3519 after 24 hrs by two-fold serial dilution method; conditions: CCARM 3519, 24 h
Method in brief: (§1)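 MIC by broth microdilution. Bacteria were grown to mid-log phase in appropriate growth media and seeded into 96-well plates at 10^5 cells/mL. Compounds, with ciprofloxacin as reference, were prepared in DMSO and tested as serial 2-fold dilutions. MICs were determined in triplicate.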

Bacillus subtilis [2] = assay: Antibacterial activity against Bacillus subtilis assessed as diameter of inhibition zone after 24 hrs by disk diffusion method
Method in brief: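 Disk diffusion. B. subtilis colonies cultured 24 h at 28 °C were suspended in sterile distilled water and inoculated onto nutrient agar. A 6 mm i.d. paper disk holding sample was placed on the plate, which was incubated 24 h at 28 °C. Read-out was the inhibition zone.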

Staphylococcus aureus [3] = assay: Antibacterial activity against Staphylococcus aureus RN4220 after 24 hrs by two-fold serial dilution method; conditions: RN4220, 24 h
Method in brief: (§2)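 Broth microdilution MIC. Bacteria grown to mid-log phase in appropriate media and seeded in 96-well microtiter plates at 10^5 cells/mL. Treated with serial 2-fold dilutions of compounds prepared in DMSO, with ciprofloxacin as the reference drug. MIC determined in triplicate.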

Bacillus subtilis [4] = assay: Antibacterial activity against Bacillus subtilis KCTC 1021 after 24 hrs by two-fold serial dilution method; conditions: KCTC 1021, 24 h; method in brief: as §2
Streptococcus pneumoniae = assay: Antibacterial activity against Streptococcus pneumoniae KCTC 5412 after 24 hrs by two-fold serial dilution method; conditions: KCTC 5412, 24 h; method in brief: as §2
Acinetobacter baumannii = assay: Antibacterial activity against Acinetobacter baumannii KCTC 2508 after 24 hrs by two-fold serial dilution method; conditions: KCTC 2508, 24 h; method in brief: as §2
Escherichia coli = assay: Antibacterial activity against Escherichia coli CCARM 1356 after 24 hrs by two-fold serial dilution method; conditions: CCARM 1356, 24 h; method in brief: as §2
Pseudomonas aeruginosa = assay: Antibacterial activity against Pseudomonas aeruginosa KCTC 2004 after 24 hrs by two-fold serial dilution method; conditions: KCTC 2004, 24 h; method in brief: as §2
Staphylococcus aureus [5] = assay: Antibacterial activity against methicillin-resistant Staphylococcus aureus CCARM 3506 after 24 hrs by two-fold serial dilution method; conditions: CCARM 3506, 24 h; method in brief: as §1
Enterococcus faecalis = assay: Antibacterial activity against Enterococcus faecalis KCTC 5191 after 24 hrs by two-fold serial dilution method; conditions: KCTC 5191, 24 h; method in brief: as §2
Staphylococcus aureus [6] = assay: Antibacterial activity against quinolone-resistant Staphylococcus aureus CCARM 3505 after 24 hrs by two-fold serial dilution method; conditions: CCARM 3505, 24 h; method in brief: as §1
Staphylococcus aureus [7] = assay: Antibacterial activity against methicillin-resistant Staphylococcus aureus CCARM 3167 after 24 hrs by two-fold serial dilution method; conditions: CCARM 3167, 24 h; method in brief: as §1

Q: What does the source list for `CC(C)C[C@@H]1NC(=O)CN2C(=O)[C@H](CNC(=O)[C@@H](CNC(=O)/C=C/NC(=O)/C=C/C=C/CCC/C=C/CC[C@@H](C)O)NC1=O)NC2(C)C`?
A: MIC (Staphylococcus aureus [1]): 16 µg/mL (≈ 23.8 µM); diameter of the inhibition zone (DIZ) (Bacillus subtilis [2]): 13.5 mm; MIC (Staphylococcus aureus [3]): > 128 µg/mL; MIC (Bacillus subtilis [4]): 16 µg/mL (≈ 23.8 µM); MIC (Streptococcus pneumoniae): > 128 µg/mL; MIC (Acinetobacter baumannii): > 128 µg/mL; MIC (Escherichia coli): > 128 µg/mL; MIC (Pseudomonas aeruginosa): > 128 µg/mL; MIC (Staphylococcus aureus [5]): 8 µg/mL (≈ 11.9 µM); MIC (Enterococcus faecalis): 8 µg/mL (≈ 11.9 µM); MIC (Staphylococcus aureus [6]): 16 µg/mL (≈ 23.8 µM); MIC (Staphylococcus aureus [7]): 32 µg/mL (≈ 47.6 µM)

Q: How did the Activity (Bacillus subtilis [2]) turn out when `C[C@@H](O)CC/C=C/CCC/C=C/C=C/C(=O)N/C=C/C(=O)NC[C@H]1NC(=O)[C@H](Cc2ccccc2)NC(=O)CNC(=O)[C@@H](N)CNC1=O` was run?
A: The Activity was “inactive”.

Q: `O=C(O)c1cn(C2CC2)c2cc(N3CCNCC3)c(F)cc2c1=O` [CIPROFLOXACIN] was tested. Which MIC (Bacillus subtilis [4]) did it give?
A: The MIC was 0.0312 µg/mL (≈ 0.0943 µM).

Q: What about the MIC (Acinetobacter baumannii) of the same compound?
A: Its MIC is 0.25 µg/mL (≈ 0.754 µM).

Q: And the MIC (Escherichia coli)?
A: Its MIC is 64 µg/mL (≈ 193 µM).

Q: And the MIC (Enterococcus faecalis)?
A: Its MIC is 1 µg/mL (≈ 3.02 µM).

Q: And the MIC (Staphylococcus aureus [6])?
A: Its MIC is 32 µg/mL (≈ 96.6 µM).

Q: And the MIC (Staphylococcus aureus [7])?
A: The MIC was 4 µg/mL (≈ 12.1 µM).

Q: Which results are given for `C[C@@H](O)CC/C=C/CCC/C=C/C=C/C(=O)N/C=C/C(=O)NC[C@H]1NC(=O)[C@H](Cc2ccccc2)NC(=O)CN2C(=O)[C@H](CNC1=O)NC2(C)C`?
A: MIC (Staphylococcus aureus [1]): > 128 µg/mL; diameter of the inhibition zone (DIZ) (Bacillus subtilis [2]): 15 mm; MIC (Staphylococcus aureus [3]): > 128 µg/mL; MIC (Bacillus subtilis [4]): 4 µg/mL (≈ 5.67 µM); MIC (Streptococcus pneumoniae): > 128 µg/mL; MIC (Acinetobacter baumannii): > 128 µg/mL; MIC (Escherichia coli): > 128 µg/mL; MIC (Pseudomonas aeruginosa): > 128 µg/mL; MIC (Staphylococcus aureus [5]): > 128 µg/mL; MIC (Enterococcus faecalis): > 128 µg/mL; MIC (Staphylococcus aureus [6]): > 128 µg/mL; MIC (Staphylococcus aureus [7]): > 128 µg/mL

Q: For `CC[C@H](C)[C@@H]1NC(=O)[C@H]([C@@H](C)O)NC(=O)[C@@H](N)CNC(=O)[C@@H](CNC(=O)/C=C/NC(=O)/C=C/C=C/CCC/C=C/CC[C@@H](C)O)NC1=O`, which Activity (Bacillus subtilis [2]) is on record?
A: Its Activity is “inactive”.

Q: Which Activity (Bacillus subtilis [2]) does the source give for `CC(C)C[C@@H]1NC(=O)CNC(=O)[C@@H](N)CNC(=O)[C@@H](CNC(=O)/C=C/NC(=O)/C=C/C=C/CCC/C=C/CC[C@@H](C)O)NC1=O` here?
A: Its Activity is “inactive”.

Q: Which results are given for `CC[C@H](C)[C@@H]1NC(=O)[C@H]([C@@H](C)O)N2C(=O)[C@H](CNC(=O)[C@@H](CNC(=O)/C=C/NC(=O)/C=C/C=C/CCC/C=C/CC[C@@H](C)O)NC1=O)NC2(C)C`?
A: MIC (Staphylococcus aureus [1]): 32 µg/mL (≈ 44.7 µM); diameter of the inhibition zone (DIZ) (Bacillus subtilis [2]): 13.5 mm; MIC (Staphylococcus aureus [3]): 32 µg/mL (≈ 44.7 µM); MIC (Bacillus subtilis [4]): 16 µg/mL (≈ 22.3 µM); MIC (Streptococcus pneumoniae): > 128 µg/mL; MIC (Acinetobacter baumannii): > 128 µg/mL; MIC (Escherichia coli): > 128 µg/mL; MIC (Pseudomonas aeruginosa): > 128 µg/mL; MIC (Staphylococcus aureus [5]): 16 µg/mL (≈ 22.3 µM); MIC (Enterococcus faecalis): 64 µg/mL (≈ 89.4 µM); MIC (Staphylococcus aureus [6]): 32 µg/mL (≈ 44.7 µM); MIC (Staphylococcus aureus [7]): 64 µg/mL (≈ 89.4 µM)

Source: ChEMBL document CHEMBL4265993, “Antibacterial Cyclic Lipopeptide Enamidonins with an Enamide-Linked Acyl Chain from a Streptomyces Species” (2018)
